The source of these data is ChEMBL document CHEMBL1136635, “Modification of the N-terminus of peptidomimetic protein tyrosine phosphatase 1B (PTP1B) inhibitors: identification of analogues with cellular activity” (Bioorg Med Chem Lett, 2003).

Assay [1] deals with Receptor-type tyrosine-protein phosphatase F (Homo sapiens) (UniProt P10586). Briefly: Inhibitory activity against phosphatase (LAR) at a concentration of 100 uM. In a few lines:
(§1)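 Purified recombinant human enzyme constructs; PTP1B is a C-terminally truncated soluble form, tested alongside LAR and SHP-2. Activity is read as the initial rate of p-nitrophenyl phosphate (pNPP) hydrolysis and reported as percent inhibition. PTP1B is tested at 100, 10 and 1 µM, or 10 and 1 µM in the salicylate series; LAR and SHP-2 at 100 µM.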

Assay [2] is described as follows: Uptake of 2-DOG (2-deoxyglucose) into L6 myocytes in the presence of half-maximal concentration of insulin at 100 uM. The class given is functional, Rattus norvegicus. In a few lines:
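L6 myotubes are exposed to compound at 100 µM with 10 nM insulin, a dose eliciting about 50% of maximal uptake. The initial rate of 2-[3H]deoxyglucose uptake is measured, with L-[14C]glucose marking extracellular space, and normalized to recovered lysate protein. Net insulin-dependent transport with inhibitor is expressed as a percent of that without inhibitor.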

Assay [3] addresses T1, Tyrosine-protein phosphatase non-receptor type 1 (Homo sapiens, UniProt P18031).
T1 sequence (P18031 whole entry): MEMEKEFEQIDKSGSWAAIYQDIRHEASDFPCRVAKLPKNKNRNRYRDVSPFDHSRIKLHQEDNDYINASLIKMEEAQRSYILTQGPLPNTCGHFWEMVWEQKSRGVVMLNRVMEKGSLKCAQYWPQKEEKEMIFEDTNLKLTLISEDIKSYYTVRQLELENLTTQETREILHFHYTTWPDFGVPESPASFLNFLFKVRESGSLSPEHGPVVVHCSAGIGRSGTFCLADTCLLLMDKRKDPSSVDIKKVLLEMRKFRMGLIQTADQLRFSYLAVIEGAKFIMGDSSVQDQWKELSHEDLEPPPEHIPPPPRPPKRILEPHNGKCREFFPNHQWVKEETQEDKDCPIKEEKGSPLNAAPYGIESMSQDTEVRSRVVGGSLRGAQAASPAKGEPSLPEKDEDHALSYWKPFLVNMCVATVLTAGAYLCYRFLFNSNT
The assay can be described thus: Inhibitory activity against human protein tyrosine phosphatase 1B (PTP1B). In a few lines:
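Ki against a C-terminally truncated, soluble recombinant human PTP1B. Initial rates of pNPP hydrolysis are measured, and the Ki is computed by the Cornish-Bowden direct linear method.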

The target in assay [4] is T2, Tyrosine-protein phosphatase non-receptor type 1 (Homo sapiens) (UniProt P18031).
T2 sequence (whole entry): T1 sequence (P18031 whole entry)
The assay can be described thus: Inhibitory activity against human protein tyrosine phosphatase 1B (PTP1B) at a concentration of 10 uM. The essentials: as §1

The target in assay [5] is T3, Tyrosine-protein phosphatase non-receptor type 11 (Homo sapiens) (UniProt Q06124).
T3 sequence (whole entry): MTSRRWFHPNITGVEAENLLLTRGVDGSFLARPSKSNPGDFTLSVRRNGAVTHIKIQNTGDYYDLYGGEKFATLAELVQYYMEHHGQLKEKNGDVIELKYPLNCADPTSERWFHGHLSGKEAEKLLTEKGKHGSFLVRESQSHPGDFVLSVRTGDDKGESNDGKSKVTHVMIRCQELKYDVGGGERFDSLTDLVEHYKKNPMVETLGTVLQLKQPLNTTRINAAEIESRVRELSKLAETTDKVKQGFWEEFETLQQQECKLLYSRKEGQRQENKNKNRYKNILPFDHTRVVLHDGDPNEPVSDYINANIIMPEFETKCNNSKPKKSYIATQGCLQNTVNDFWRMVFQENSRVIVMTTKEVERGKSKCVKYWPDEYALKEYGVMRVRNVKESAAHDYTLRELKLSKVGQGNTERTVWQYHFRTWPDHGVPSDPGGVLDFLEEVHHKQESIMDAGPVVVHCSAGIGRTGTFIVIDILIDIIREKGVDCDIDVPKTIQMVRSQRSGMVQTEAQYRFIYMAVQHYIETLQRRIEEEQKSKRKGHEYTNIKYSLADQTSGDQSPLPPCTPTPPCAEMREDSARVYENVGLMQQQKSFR
The assay can be described thus: Inhibition of recombinant human phosphatase (SHP-2) at a concentration of 100 uM. In a few lines:
as §1

Assay [6] deals with T2, Tyrosine-protein phosphatase non-receptor type 1 (Homo sapiens). Briefly: Inhibitory activity against human protein tyrosine phosphatase 1B (PTP1B) at a concentration of 1 uM. The essentials: as §1
The target is the same in assay [7]. Briefly: Inhibitory activity against human protein tyrosine phosphatase 1B (PTP1B) at a concentration of 100 uM. The essentials: as §1
In assay [8] the target is Tyrosine-protein phosphatase non-receptor type 11, SHP-2 (Homo sapiens) (UniProt Q06124). Briefly: Inhibitory activity against phosphatase (SHP-2) at a concentration of 100 uM.
Assay [9] concerns the target T3, Tyrosine-protein phosphatase non-receptor type 11 (Homo sapiens). The assay can be described thus: Inhibitory activity against phosphatase ([…]) at a concentration of 100 uM. In a few lines:
as §1

Receptor-type tyrosine-protein phosphatase F (Homo sapiens), sequence (P10586 whole entry, the tested form may be a part): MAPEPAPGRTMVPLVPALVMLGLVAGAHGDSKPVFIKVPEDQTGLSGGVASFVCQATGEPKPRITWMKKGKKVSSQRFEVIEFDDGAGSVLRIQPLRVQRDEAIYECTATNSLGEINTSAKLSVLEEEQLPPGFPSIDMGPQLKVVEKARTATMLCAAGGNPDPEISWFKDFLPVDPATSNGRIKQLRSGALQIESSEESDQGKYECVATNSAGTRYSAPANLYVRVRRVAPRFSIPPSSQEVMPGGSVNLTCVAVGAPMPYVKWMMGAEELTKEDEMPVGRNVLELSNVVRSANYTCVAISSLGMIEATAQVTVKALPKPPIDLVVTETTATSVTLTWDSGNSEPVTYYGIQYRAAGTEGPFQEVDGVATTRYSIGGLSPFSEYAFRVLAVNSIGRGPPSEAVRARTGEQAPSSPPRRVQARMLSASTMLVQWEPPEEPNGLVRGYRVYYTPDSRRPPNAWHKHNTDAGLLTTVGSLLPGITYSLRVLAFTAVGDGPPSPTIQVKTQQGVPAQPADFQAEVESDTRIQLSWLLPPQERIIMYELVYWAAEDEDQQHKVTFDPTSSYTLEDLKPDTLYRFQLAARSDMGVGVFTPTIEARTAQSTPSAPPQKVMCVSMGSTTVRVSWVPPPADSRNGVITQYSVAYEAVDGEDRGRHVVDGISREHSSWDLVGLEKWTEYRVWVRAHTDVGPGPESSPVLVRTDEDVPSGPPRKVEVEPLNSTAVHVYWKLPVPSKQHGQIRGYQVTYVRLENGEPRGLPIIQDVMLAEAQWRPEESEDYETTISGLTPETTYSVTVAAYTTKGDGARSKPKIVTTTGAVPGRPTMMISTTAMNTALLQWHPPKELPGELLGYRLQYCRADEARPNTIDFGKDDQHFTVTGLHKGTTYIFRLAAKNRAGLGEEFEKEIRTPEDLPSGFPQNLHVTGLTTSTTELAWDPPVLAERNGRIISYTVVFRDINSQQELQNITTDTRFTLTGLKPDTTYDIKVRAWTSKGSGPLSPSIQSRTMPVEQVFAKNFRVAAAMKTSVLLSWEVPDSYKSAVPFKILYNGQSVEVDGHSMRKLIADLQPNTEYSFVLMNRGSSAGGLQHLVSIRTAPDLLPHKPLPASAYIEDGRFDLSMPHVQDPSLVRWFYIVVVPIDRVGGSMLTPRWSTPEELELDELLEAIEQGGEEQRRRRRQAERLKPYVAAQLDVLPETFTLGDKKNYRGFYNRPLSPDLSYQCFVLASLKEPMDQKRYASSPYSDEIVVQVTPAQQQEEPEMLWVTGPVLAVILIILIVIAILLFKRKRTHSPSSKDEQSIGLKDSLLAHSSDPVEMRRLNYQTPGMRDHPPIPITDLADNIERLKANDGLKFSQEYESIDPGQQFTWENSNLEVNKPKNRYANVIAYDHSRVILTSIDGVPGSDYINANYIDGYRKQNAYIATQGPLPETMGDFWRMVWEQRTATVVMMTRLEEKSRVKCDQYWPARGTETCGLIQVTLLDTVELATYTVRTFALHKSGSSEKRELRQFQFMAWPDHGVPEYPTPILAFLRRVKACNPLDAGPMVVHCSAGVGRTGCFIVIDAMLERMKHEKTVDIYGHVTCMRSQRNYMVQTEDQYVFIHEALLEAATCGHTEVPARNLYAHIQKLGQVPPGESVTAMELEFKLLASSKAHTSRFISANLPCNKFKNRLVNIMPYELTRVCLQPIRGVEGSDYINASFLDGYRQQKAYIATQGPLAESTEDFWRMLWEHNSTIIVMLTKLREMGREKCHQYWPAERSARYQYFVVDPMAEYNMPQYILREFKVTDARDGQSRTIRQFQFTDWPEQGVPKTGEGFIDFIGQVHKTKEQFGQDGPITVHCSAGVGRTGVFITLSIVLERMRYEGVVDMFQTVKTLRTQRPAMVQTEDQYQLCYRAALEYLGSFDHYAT

For orientation: inhibition means the percentage by which the read-out fell short of the control. A word on the Ki: it is a dissociation constant, usually derived from enzyme kinetics or from competition with a known ligand. `CCCCCNC(=O)[C@H](Cc1ccc(OCC(=O)O)c(C(=O)O)c1)NC(=O)[C@H](Cc1ccccc1)NC(=O)CCc1ccccc1`: the inhibition in assay [1] was 0%; in assay [4], 74%; in [5], 12%; in assay [6], 22%. Besides, the “Control Uptake” value in assay [2] is 136%. The compound further came in with a Ki in assay [3] of 1400 nM.
Regarding `CCCCCNC(=O)[C@H](Cc1ccc(OC(C(=O)O)C(=O)O)cc1)NC(=O)[C@H](C)NC(=O)OC(C)(C)C`, the inhibition came to 0% in assay [1]; 36% in assay [4]; 3% in [5]; 83% in assay [7]; 7% in assay [6]. Besides, the “Control Uptake” value in assay [2] is on record as 88%. Also, the Ki in [3] was found to be 14000 nM.
For the compound `CCCCCNC(=O)[C@H](Cc1ccc(OCC(=O)O)c(C(=O)O)c1)NC(=O)[C@H](Cc1ccccc1)NC(=O)Oc1ccccc1`, the inhibition came out at 0% in [1], 85% in assay [4], 11% in assay [5] and 43% in assay [6]. Besides, the “Control Uptake” value in assay [2] was found to be 103%. Besides, the Ki in assay [3] came out at 870 nM.
Turning to `CCCCCNC(=O)[C@H](Cc1ccc(OCC(=O)O)c(C(=O)O)c1)NC(=O)[C@H](Cc1ccccc1)NC(=O)Cc1ccc(OC)cc1`, the inhibition in assay [1] is 5%; in [4] it was 87%; in assay [5], 25%; in assay [6], 46%. The “Control Uptake” value in [2] amounted to 141%. In assay [3], this compound returned an inhibition constant Ki of 670 nM.
Take `CCCCCNC(=O)[C@H](Cc1ccc(OCC(=O)O)c(C(=O)O)c1)NC(=O)[C@H](Cc1ccccc1)NC(=O)Cn1nnnc1S`: the inhibition came out at 0% in assay [1], 91% in assay [4], 10% in assay [5] and 57% in [6]. Further, the “Control Uptake” value in assay [2] stood at 89%. In addition, in assay [3], the Ki was 700 nM.
For `CCCCCNC(=O)[C@H](Cc1ccc(OC(C(=O)O)C(=O)O)cc1)NC(=O)[C@@H](NC(=O)OC(C)(C)C)C(C)C`, the inhibition in assay [1] turned out to be 0%; in assay [8] it was 0%; in assay [4] it was 18%; in assay [7], 72%; in assay [6], 3%.
Turning to `CCCCCNC(=O)[C@H](Cc1ccc(OC(C(=O)O)C(=O)O)cc1)NC(=O)[C@H](Cc1ccccc1)NC(=O)OC(C)(C)C`, the inhibition in assay [1] turned out to be 27%; in [9] it was 10%; in assay [4], 48%; in assay [7], 91%; in [6], 7%. The “Control Uptake” value in assay [2] is recorded as 88%. For the same compound, in assay [3], the affinity corresponds to a Ki of 9000 nM.
Consider `CCCCCNC(=O)[C@H](Cc1ccc(OCC(=O)O)c(C(=O)O)c1)NC(=O)[C@H](Cc1ccccc1)NC(=O)Cc1ccc(C(F)(F)F)cc1`, for which the inhibition in assay [1] stood at 0%; in [4] it was 85%; in assay [5], 28%; in assay [6], 39%. Besides, in assay [2], the “Control Uptake” value came out at 130%. The same compound yielded a Ki in assay [3] of 590 nM.
`CCCCCCCCCCCCCCCCCC(=O)N[C@@H](Cc1ccccc1)C(=O)N[C@@H](Cc1ccc(OCC(=O)O)c(C(=O)O)c1)C(=O)NCCCCC`: the inhibition in [1] came to 0%; in assay [8] it was 54%; in assay [4] it was 3%; in assay [6] it was 1%.
